Measurements: ChEMBL document CHEMBL1914440, “Discovery of potent, selective, and orally bioavailable alkynylphenoxyacetic acid CRTH2 (DP2) receptor antagonists for the treatment of allergic inflammatory diseases” (J Med Chem, 2011)
The source made the active and inactive calls. No cut-off for these calls is given here.

Legend:
[1] = target: T1, Prostaglandin D2 receptor 2 (Homo sapiens, UniProt Q9Y5Y4); experiment: Displacement of [3H]PGD2 from human CRTH2 expressed in chinese hamster CHO cells by liquid scintillation counting; assay type: cell-based
T1 sequence (Q9Y5Y4 whole entry): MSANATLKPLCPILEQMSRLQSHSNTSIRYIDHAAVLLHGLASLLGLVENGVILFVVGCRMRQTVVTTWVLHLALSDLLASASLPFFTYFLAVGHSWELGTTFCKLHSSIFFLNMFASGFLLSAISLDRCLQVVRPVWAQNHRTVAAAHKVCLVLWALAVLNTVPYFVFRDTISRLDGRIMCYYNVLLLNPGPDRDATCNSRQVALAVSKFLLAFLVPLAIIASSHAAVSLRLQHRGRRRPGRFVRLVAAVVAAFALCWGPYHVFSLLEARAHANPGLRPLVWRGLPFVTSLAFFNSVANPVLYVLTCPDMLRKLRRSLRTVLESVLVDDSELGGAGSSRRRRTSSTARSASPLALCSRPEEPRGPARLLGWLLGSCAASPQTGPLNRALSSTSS
How it was run: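 Scintillation proximity competition assay: 2–5 μg human CRTH2 cell membranes, 1.5 nM [3H]PGD2, WGA-SPA beads, 10 mM HEPES/KOH pH 7.4, 10 mM MnCl2, protease inhibitors, 1% DMSO; 90 min, room temperature, shaking. Nonspecific binding defined with 1 μM PGD2. Ki by Cheng–Prusoff, mean of ≥3 independent dose–response experiments.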

[2] = Percentage unbound in human plasma; assay type: ADME, cell-free
[3] = AUC in BALB/c mouse at 5 mg/kg, po; assay type: ADME, organism-based; parameters: dose 5 mg/kg, route oral; conditions: plasma
How it was run: (§1)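 Mouse PK after a 5 mg/kg oral dose.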

[4] = Clearance in BALB/c mouse at 5 mg/kg, po by LC/MS/MS analysis; assay type: ADME, organism-based; parameters: dose 5 mg/kg, route oral; conditions: in vivo
[5] = Percentage unbound in rat plasma; assay type: ADME, cell-free
[6] = Oral bioavailability in BALB/c mouse at 5 mg/kg by LC/MS/MS analysis; assay type: ADME, organism-based; conditions: in vivo; how it was run: as §1
[7] = Percentage unbound in mouse plasma; assay type: ADME, cell-free
[8] = Intrinsic clearance in human liver microsomes assessed per mg of protein at 1 uM by LC/MS/MS analysis; assay type: ADME, Microsome
[9] = Intrinsic clearance in rat liver microsomes assessed per mg of protein at 1 uM by LC/MS/MS analysis; assay type: ADME, Microsome
[10] = target: T2, Prostaglandin D2 receptor 2 (Homo sapiens) (UniProt Q9Y5Y4); experiment: Partial agonist activity at human CRTH2 expressed in chinese hamster CHO cells by cellular dielectric spectroscopy relative to PGD2; assay type: functional, cell-based
T2 sequence (whole entry): T1 sequence (Q9Y5Y4 whole entry)
How it was run: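 CHO-CRTH2 cells seeded at 100000/well, grown 24 h at 37 °C, washed into HBSS/10 mM HEPES pH 7.4 with 1% DMSO; impedance recorded. Agonism: compound alone, 25 min read. Antagonism: PGD2 at EC80 added to cell–compound mixture, 25 min read. Run with 0.1% BSA.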

Mus musculus [11] = experiment: Antiinflammatory activity in BALB/c mouse contact hypersensitivity model assessed as inhibition of FITC-mediated ear swelling at 3 mg/kg, po administered 1 hr prior to and 7 hrs after the FITC-challenge measured 24 hrs after final dose; assay type: functional
How it was run: (§2)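 Female 9-week-old BALB/c mice sensitized on days 0 and 1 with 0.5% FITC in acetone/dibutyl phthalate (sham group: vehicle only). Right ear challenged on day 6 with 0.5% FITC. Compound given by oral gavage 1 h before and 7 h after challenge. Ear thickness measured before and 24 h after challenge. Reported as mean % inhibition ± SEM.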

[12] = Half life in BALB/c mouse at 1 mg/kg, iv by LC/MS/MS analysis; assay type: ADME, organism-based; parameters: dose 1 mg/kg, route intravenous; conditions: in vivo
Mus musculus [13] = experiment: Antiinflammatory activity in BALB/c mouse model assessed as inhibition of ovalbumin-induced eosinophil accumulation in bronchoalveolar lavage fluid at 3 mg/kg, po administered 1 hr prior to and 7 hrs after ovalbumin challenge for 3 days measured 8 hrs after final dose by cell counting; assay type: functional; conditions: Lung
How it was run: (§3)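 Compound given by oral gavage 1 h before and 7 h after each challenge. BAL taken 8 h after the last challenge. Total cells counted by hemocytometer; eosinophils counted on DiffQuik-stained cytospins. Reported as mean % inhibition ± SEM.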

[14] = Half life in BALB/c mouse at 5 mg/kg, po by LC/MS/MS analysis; assay type: ADME, organism-based; parameters: dose 5 mg/kg, route oral; conditions: in vivo
[15] = target: T1, Prostaglandin D2 receptor 2; experiment: Antagonist activity human CRTH2 expressed in chinese hamster CHO cells assessed as inhibition of PGD2-induced [35S]GTPgamma binding by liquid scintillation counting; assay type: functional, cell-based
How it was run: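 10 μg human CRTH2 membranes in 20 mM HEPES/KOH pH 7.4, 10 mM MgCl2, 10 μg/mL saponin, 3 μM GDP, 150 mM NaCl, 2% DMSO, 30 °C. Preincubated 10 min, then 0.15 nM [35S]GTPγS for 30 min; stopped by centrifugation. Antagonism tested against 80 nM PGD2. Nonspecific binding with 10 μM GTPγS. Run without BSA.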

[16] = Apparent permeability across human Caco2 cells at 1 uM after 2 hrs by LC/MS/MS analysis; assay type: ADME, cell-based; conditions: Caco-2
[17] = target: T3, Prostaglandin D2 receptor 2 (Mus musculus, UniProt Q9Z2J6); experiment: Displacement of [3H]PGD2 from mouse CRTH2 expressed in human HEK cells by liquid scintillation counting; assay type: cell-based, HEK293
T3 sequence (Q9Z2J6 whole entry): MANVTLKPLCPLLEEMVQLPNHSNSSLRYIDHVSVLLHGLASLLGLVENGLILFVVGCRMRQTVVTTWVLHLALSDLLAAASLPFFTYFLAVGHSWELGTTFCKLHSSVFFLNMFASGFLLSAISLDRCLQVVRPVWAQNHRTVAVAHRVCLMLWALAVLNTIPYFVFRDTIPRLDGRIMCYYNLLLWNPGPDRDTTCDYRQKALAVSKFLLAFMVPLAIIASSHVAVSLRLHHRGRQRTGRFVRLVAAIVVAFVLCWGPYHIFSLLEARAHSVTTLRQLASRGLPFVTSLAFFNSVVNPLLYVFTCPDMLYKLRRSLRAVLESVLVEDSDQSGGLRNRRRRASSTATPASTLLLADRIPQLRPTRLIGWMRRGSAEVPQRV
How it was run: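 Mouse CRTH2 cDNA stably expressed in HEK293(EBNA) cells (hygromycin-selected) and membranes made by nitrogen cavitation. SPA competition uses 2–5 μg membranes, 1.5 nM [3H]PGD2, HEPES/KOH pH 7.4 with 10 mM MnCl2, 1% DMSO, 90 min at room temperature. Nonspecific binding defined with 1 μM PGD2. Ki by Cheng–Prusoff, ≥3 independent experiments.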

Mus musculus [18] = experiment: Antiinflammatory activity in BALB/c mouse contact hypersensitivity model assessed as inhibition of FITC-mediated ear swelling at 30 mg/kg, po administered 1 hr prior to and 7 hrs after the FITC-challenge measured 24 hrs after final dose; assay type: functional; how it was run: as §2
Mus musculus [19] = experiment: Antiinflammatory activity in BALB/c mouse model assessed as inhibition of ovalbumin-induced eosinophil accumulation in bronchoalveolar lavage fluid at 30 mg/kg, po administered 1 hr prior to and 7 hrs after ovalbumin challenge for 3 days measured 8 hrs after final dose by cell counting; assay type: functional; conditions: Lung; how it was run: as §3
Mus musculus [20] = experiment: Antiinflammatory activity in BALB/c mouse model assessed as inhibition of ovalbumin-induced eosinophil accumulation in bronchoalveolar lavage fluid at 10 mg/kg, po administered 1 hr prior to and 7 hrs after ovalbumin challenge for 3 days measured 8 hrs after final dose by cell counting; assay type: functional; conditions: Lung; how it was run: as §3
[21] = AUC in BALB/c mouse at 5 mg/kg, po by LC/MS/MS analysis; assay type: ADME, organism-based; parameters: dose 5 mg/kg, route oral; conditions: plasma
[22] = target: T1, Prostaglandin D2 receptor 2; experiment: Antagonist activity at human CRTH2 expressed in human CHO cells by cellular dielectric spectroscopy
Mus musculus [23] = experiment: Antiinflammatory activity in BALB/c mouse contact hypersensitivity model assessed as inhibition of FITC-mediated ear swelling at 10 mg/kg, po administered 1 hr prior to and 7 hrs after the FITC-challenge measured 24 hrs after final dose; assay type: functional; how it was run: as §2

Structure (SMILES)	Ki [1] [nM]	fraction unbound [2]	AUC [3] [ng·h/mL]	CL/F [4] [mL/min/kg]	fraction unbound [5]	fraction unbound [7]	microsomal CLint at 1 µM [8] [µL/min/mg]	microsomal CLint at 1 µM [9] [µL/min/mg]	also measured
CC(C)c1ccc(S(C)(=O)=O)cc1C#Cc1cc(Cl)ccc1OCC(=O)O	4.6	0.003	2650	8.33	0.004	0.013	–	–	bioavailability [6]: 29%
CCNS(=O)(=O)c1ccc(C)c(C#Cc2cc(Cl)ccc2OCC(=O)O)c1	4.4	0.005	–	–	0.008	0.008	< 10	24	–
Cc1ccc(S(=O)(=O)N2CCCCC2C)cc1C#Cc1cc(Cl)ccc1OCC(=O)O (stereo not drawn)	1.9	–	–	–	–	–	89	418	–
CCCS(=O)(=O)c1cccc(C#Cc2cc(C#N)ccc2OCC(=O)O)c1	21	–	–	–	–	–	–	–	Emax [10]: 30%
Cc1ccc(S(=O)(=O)N(C)CC(C)C)cc1C#Cc1cc(Cl)ccc1OCC(=O)O	4.2	–	–	–	–	–	79	119	–
Cc1ccc(S(=O)(=O)N(C)C)cc1C#Cc1cc(Cl)ccc1OCC(=O)O	5	0.004	–	–	0.004	0.01	< 10	22	–
CCCS(=O)(=O)c1ccc(F)c(C#Cc2cc(Cl)ccc2OCC(=O)O)c1	3.4	0.01	6140	6.67	0.004	0.007	12	< 10	inhibition in vivo at 3 mg/kg (Mus musculus [11]): 36%; half-life [12]: 2 h; inhibition in vivo at 3 mg/kg (Mus musculus [13]): 19%; half-life [14]: 1.9 h; IC50 [15]: 8 nM; Papp at 2 h, 1 µM [16]: 10.8 ×10⁻⁶ cm/s; Ki [17]: 0.37 nM; inhibition in vivo at 30 mg/kg (Mus musculus [18]): 48%; inhibition in vivo at 30 mg/kg (Mus musculus [19]): 55%; inhibition in vivo at 10 mg/kg (Mus musculus [20]): 27%; AUC [21]: 6140 ng·h/mL; IC50 [22]: 28 nM; inhibition in vivo at 10 mg/kg (Mus musculus [23]): 54%
Cc1ccc(S(=O)(=O)NC(C)C)cc1C#Cc1cc(Cl)ccc1OCC(=O)O	3.4	0.004	–	–	0.004	0.01	< 10	12	–
CC(C)c1ccc(S(C)(=O)=O)cc1C#Cc1cc(C#N)ccc1OCC(=O)O	12	–	151	145	–	–	–	–	bioavailability [6]: 26%
Cc1ccc(S(=O)(=O)N(C)C(C)C)cc1C#Cc1cc(Cl)ccc1OCC(=O)O	3.8	0.002	–	–	–	0.005	< 10	64	–
CCCS(=O)(=O)c1ccc(C)c(C#Cc2cc(C#N)ccc2OCC(=O)O)c1	7	–	1370	18.3	–	–	–	–	bioavailability [6]: 24%; Activity [10]: inactive
